Reference: ChEMBL document CHEMBL1759864, “Synthesis and proteasome inhibition of lithocholic acid derivatives” (Bioorg Med Chem Lett, 2011)
pIC50: −log10 of the molar value. Calls of active or inactive are those of the source. No cut-off for these calls is given here. Where a SMILES comes first, the peptide text is derived from it.

Tests used:
[1] = Inhibition of chymotrypsin-like activity of 20S proteasome
[2] = Inhibition of trypsin-like activity of 20S proteasome
[3] = Inhibition of caspase-like activity of 20S proteasome
HeLa = assay: Inhibition of proteasome activity in human HeLa cells transfected with UbG76V-GFP assessed as accumulation of ubiquitinG76V-GFP at 7.5 uM after 24 hrs by fluorescence microscopy
Procedure, shortened: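 HeLa cells stably expressing Ub^G76V-GFP, grown in DMEM with 10% heat-inactivated FBS at 37 °C, humidified. Cells seeded at 10,000 per well and exposed to compound at 7.5 µM for 24 h. Proteasome block is read as intracellular Ub^G76V-GFP accumulation (green fluorescence), documented by fluorescence microscopy against untreated cells.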

SMILES	pIC50 [1]	inhibition [1]	also measured
CSCC[C@@H](C=O)NC(=O)[C@H](CC(C)C)NC(=O)[C@H](CC(C)C)NC(C)=O (Ac-Leu-Leu-Met-aldehyde)	5.28		
C[C@H](CCC(=O)O)[C@H]1CC[C@H]2[C@@H]3CC[C@@H]4C[C@H](OC(=O)CCC(=O)O)CC[C@]4(C)[C@H]3CC[C@]12C	4.99		
COC(=O)CC[C@@H](C)[C@H]1CC[C@H]2[C@@H]3CC[C@@H]4C[C@H](OC(=O)Cc5cccc(CC(=O)O)c5)CC[C@]4(C)[C@H]3CC[C@]12C		inactive	
COC(=O)CC[C@@H](C)[C@H]1CC[C@H]2[C@@H]3CC[C@@H]4C[C@H](OC(=O)CCCCCC(=O)O)CC[C@]4(C)[C@H]3CC[C@]12C		inactive	
C[C@H](CCC(=O)O)[C@H]1CC[C@H]2[C@@H]3CC[C@@H]4C[C@H](O)CC[C@]4(C)[C@H]3CC[C@]12C [LITHOCHOLIC ACID]	4.74		
C[C@H](CCC(=O)O)[C@H]1CC[C@H]2[C@@H]3CC[C@@H]4C[C@H](OC(=O)c5ccccc5C(=O)O)CC[C@]4(C)[C@H]3CC[C@]12C	5.07		
C[C@H](CCC(=O)O)[C@H]1CC[C@H]2[C@@H]3CC[C@@H]4C[C@H](OC(=O)Cc5cccc(CC(=O)O)c5)CC[C@]4(C)[C@H]3CC[C@]12C	5.72		pIC50 [2]: 5.04; pIC50 [3]: 5.19
C[C@H](CCC(=O)O)[C@H]1CC[C@H]2[C@@H]3CC[C@@H]4C[C@H](OC(=O)Cc5ccc(CC(=O)O)cc5)CC[C@]4(C)[C@H]3CC[C@]12C	5.42		
C[C@H](CCC(=O)O)[C@H]1CC[C@H]2[C@@H]3CC[C@@H]4C[C@H](OC(=O)CCCC(=O)O)CC[C@]4(C)[C@H]3CC[C@]12C	4.97		
C[C@H](CCC(=O)O)[C@H]1CC[C@H]2[C@@H]3CC[C@@H]4C[C@H](OC(=O)CCCCCC(=O)O)CC[C@]4(C)[C@H]3CC[C@]12C		inactive	
CC(C(=O)O)C(C)C(=O)O[C@@H]1CC[C@@]2(C)[C@H](CC[C@@H]3[C@@H]2CC[C@]2(C)[C@@H]([C@H](C)CCC(=O)O)CC[C@@H]32)C1 (some centres not stated)	5.24		
CC(CC(=O)O[C@@H]1CC[C@@]2(C)[C@H](CC[C@@H]3[C@@H]2CC[C@]2(C)[C@@H]([C@H](C)CCC(=O)O)CC[C@@H]32)C1)C(=O)O (some centres not stated)	4.94		
C[C@H](CCC(=O)O)[C@H]1CC[C@H]2[C@@H]3CC[C@@H]4C[C@H](OC(=O)CCCCC(=O)O)CC[C@]4(C)[C@H]3CC[C@]12C	5.46		
CCOC(=O)CC[C@@H](C)[C@H]1CC[C@H]2[C@@H]3CC[C@@H]4C[C@H](O)CC[C@]4(C)[C@H]3CC[C@]12C		inactive	
C[C@H](CCC(=O)O)[C@H]1CC[C@H]2[C@@H]3CC[C@@H]4C[C@H](OC(=O)[C@@H]5CCCC[C@H]5C(=O)O)CC[C@]4(C)[C@H]3CC[C@]12C	5.07		
C[C@H](CCC(=O)O)[C@H]1CC[C@H]2[C@@H]3CC[C@@H]4C[C@H](OC(=O)CC5(CC(=O)O)CCCC5)CC[C@]4(C)[C@H]3CC[C@]12C	5.66		inhibition (HeLa): Active
COC(=O)CC[C@@H](C)[C@H]1CC[C@H]2[C@@H]3CC[C@@H]4C[C@H](O)CC[C@]4(C)[C@H]3CC[C@]12C		inactive	
CCOC(=O)CC[C@@H](C)[C@H]1CC[C@H]2[C@@H]3CC[C@@H]4C[C@H](OC(=O)CCCCCC(=O)O)CC[C@]4(C)[C@H]3CC[C@]12C		inactive	
C[C@H](CCC(=O)O)[C@H]1CC[C@H]2[C@@H]3CC[C@@H]4C[C@H](OC(=O)COCC(=O)O)CC[C@]4(C)[C@H]3CC[C@]12C	5.16		
